Test results published in ChEMBL document CHEMBL5154735, “Interaction of A3 adenosine receptor ligands with the human multidrug transporter ABCG2” (Eur J Med Chem, 2022).
Each block holds one molecule with its values, some of them ahead of it.

Experiments:
[1] = biological target: T1, ABCG2 (Homo sapiens, UniProt Q9UNQ0); assay: Activation of human ABCG2-mediated ATPase activity preincubated for 2 mins followed by ATP addition at 10 M and measured after 20 mins by colorimetric assay relative to control; design: dose or concentration left out as unconfirmed; details: read-out: Activity
T1 sequence (Q9UNQ0 whole entry): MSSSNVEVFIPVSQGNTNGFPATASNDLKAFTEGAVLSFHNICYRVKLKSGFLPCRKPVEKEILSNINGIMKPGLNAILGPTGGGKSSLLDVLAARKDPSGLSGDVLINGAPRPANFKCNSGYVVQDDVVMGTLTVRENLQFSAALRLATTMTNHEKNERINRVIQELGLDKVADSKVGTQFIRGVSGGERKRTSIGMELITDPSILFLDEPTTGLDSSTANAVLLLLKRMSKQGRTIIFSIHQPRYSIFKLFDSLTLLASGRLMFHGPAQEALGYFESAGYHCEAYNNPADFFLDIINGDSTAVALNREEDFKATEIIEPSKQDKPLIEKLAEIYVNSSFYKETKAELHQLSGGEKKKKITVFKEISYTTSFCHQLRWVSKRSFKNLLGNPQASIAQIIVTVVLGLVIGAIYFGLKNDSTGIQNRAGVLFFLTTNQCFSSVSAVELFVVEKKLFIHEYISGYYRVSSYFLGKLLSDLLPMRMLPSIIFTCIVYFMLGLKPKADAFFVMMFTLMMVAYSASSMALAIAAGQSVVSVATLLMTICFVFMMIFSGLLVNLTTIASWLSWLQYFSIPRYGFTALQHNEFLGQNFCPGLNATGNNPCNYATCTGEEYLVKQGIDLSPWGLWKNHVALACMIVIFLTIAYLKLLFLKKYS
Outline: (§1)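 Total membrane vesicles from High-Five insect cells expressing human ABCG2 (hypotonic lysis, differential centrifugation), 10 μg protein/tube, in MES-Tris pH 6.8 buffer with KCl, MgCl2, NaN3, EGTA, ouabain, DTT. Compound in DMSO added ± sodium orthovanadate (0.3 mM), DMSO control. Preincubated 2 min at 37°C, then 5 mM ATP, 20 min. SDS stop, Pi measured colorimetrically. Three independent experiments in duplicate, mean ± SE.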

[2] = biological target: T1, ABCG2; assay: Activation of human ABCG2-mediated ATPase activity preincubated for 2 mins followed by ATP addition at 2.5 M and measured after 20 mins by colorimetric assay relative to control; design: dose or concentration left out as unconfirmed; details: read-out: Activity; outline: as §1
[3] = biological target: T1, ABCG2; assay: Effect on human ABCG2 transporter preincubated for 2 mins followed by ATP addition assessed as basal ATPase activity at 100 nM and measured after 20 mins by colorimetric assay relative to control; details: read-out: Activity; outline: as §1
[4] = biological target: T2, Adenosine receptor A3 (Homo sapiens, UniProt P0DMS8); assay: Binding affinity towards human adenosine A3 receptor
T2 sequence (P0DMS8 whole entry): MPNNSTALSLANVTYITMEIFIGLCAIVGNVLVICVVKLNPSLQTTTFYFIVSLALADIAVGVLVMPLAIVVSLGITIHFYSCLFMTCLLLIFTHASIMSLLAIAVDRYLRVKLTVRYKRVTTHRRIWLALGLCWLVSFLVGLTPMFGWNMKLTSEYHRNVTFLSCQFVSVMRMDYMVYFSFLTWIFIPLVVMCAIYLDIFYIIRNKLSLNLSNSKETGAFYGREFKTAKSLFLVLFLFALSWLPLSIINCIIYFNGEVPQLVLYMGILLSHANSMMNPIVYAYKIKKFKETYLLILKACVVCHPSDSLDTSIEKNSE

[5] = biological target: T1, ABCG2; assay: Activation of human ABCG2-mediated ATPase activity preincubated for 2 mins followed by ATP addition at 100 nM and measured after 20 mins by colorimetric assay relative to control; details: read-out: Activity; outline: as §1
[6] = biological target: T1, ABCG2; assay: Inhibition of human ABCG2 in human R5 cells assessed as inhibition of mitoxantrone efflux at 10 uM measured by flow cytometric analysis relative to control; format: cell-based; details: probe mitoxantrone
Outline: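 HEK293 cells transfected with full-length ABCG2 (R-5) or empty pcDNA vector, grown in MEM with 10% FBS and 2 mg/ml G418. Cells incubated in IMDM with 5% FBS, 5 μM mitoxantrone (final) ± compound, 37°C for 45 min. Washed in cold IMDM, resuspended in cold PBS with 1% BSA, read by flow cytometry.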

[7] = biological target: T3, Broad substrate specificity ATP-binding cassette transporter ABCG2 (Homo sapiens, UniProt Q9UNQ0); assay: Activation of human ABCG2-mediated ATPase activity preincubated for 2 mins followed by ATP addition and measured after 20 mins by colorimetric assay; outline: as §1
T3 sequence (Q9UNQ0 whole entry): T1 sequence (Q9UNQ0 whole entry)

[8] = biological target: T1, ABCG2; assay: Activation of human ABCG2-mediated ATPase activity preincubated for 2 mins followed by ATP addition at 2.5 uM and measured after 20 mins by colorimetric assay relative to control; details: read-out: Activity; outline: as §1

activity at 20 min [1]: 122%
activity at 20 min [2]: 124%
SMILES: CCCNc1nc(C#Cc2ccc(Cl)s2)nc2c1ncn2[C@@H]1O[C@H](C(=O)NC)[C@@H](O)[C@H]1O

activity at 20 min [1]: 122%
activity at 20 min [2]: 112%
SMILES: CNC(=O)[C@H]1O[C@@H](n2cnc3c(NC)nc(C#Cc4ccc(Cl)s4)nc32)[C@H](O)[C@@H]1O

activity at 20 min, 0.1 µM [3]: ≤ 30%
SMILES: CNc1nc(C#Cc2ccc(Cl)s2)nc2c1ncn2[C@@H]1O[C@H](C(=O)OC)[C@@H](O)[C@H]1O

Ki [4]: ≥ 99 nM
activity at 20 min, 0.1 µM [5]: 92.1%
SMILES: Cn1cnc2c(NCCc3ccccc3)nc(C#Cc3ccc(Cl)s3)nc21

Ki [4]: ≥ 99 nM
activity at 20 min, 0.1 µM [5]: 79.6%
SMILES: COc1ccc(CCNC2=NC(I)=NC3=NC=CC32)cc1O (stereo not given)

activity at 20 min, 0.1 µM [5]: 40.5%
SMILES: Clc1cccc(CNC2=NC(C#Cc3ccc(Cl)s3)=NC3=NC=NC32)c1 (stereo not given)

Ki [4]: ≥ 99 nM
EC50 [7]: 50 nM
activity at 20 min [1]: 164%
activity at 20 min [2]: 165%
SMILES: Fc1ccc(C#CC2=NC3=NC=NC3C(NCc3cccc(Cl)c3)=N2)cc1F (stereo not given)
inhibition at 10 µM [6]: 81.4%

Ki [4]: ≥ 99 nM
activity at 20 min, 0.1 µM [5]: 104%
SMILES: COc1ccc(CCNC2=NC(C#Cc3ccc(Cl)s3)=NC3=NC=CC32)cc1O (stereo not given)

Ki [4]: ≥ 99 nM
activity at 20 min, 0.1 µM [5]: 80.8%
SMILES: Clc1ccc(C#CC2=NC3=NC=NC3C(NCCc3ccccc3)=N2)s1 (stereo not given)

Ki [4]: ≥ 99 nM
activity at 20 min, 0.1 µM [5]: 95.9%
SMILES: Oc1ccc(CCNC2=NC(C#Cc3ccc(Cl)s3)=NC3=NC=NC32)cc1O (stereo not given)

activity at 20 min, 0.1 µM [3]: ≤ 30%
SMILES: CCOC(=O)[C@]12C[C@@H]1[C@@H](n1cnc3c(NC)nc(C#Cc4ccc(F)s4)nc31)[C@H](O)[C@@H]2O

activity at 20 min, 0.1 µM [3]: ≤ 30%
SMILES: CNc1nc(C#Cc2ccc(Cl)s2)nc2c1ncn2[C@H]1[C@H](O)[C@H](O)[C@@]2(C(=O)OCCc3ccccc3)C[C@H]12

activity at 20 min, 0.1 µM [5]: 38.8%
SMILES: CNc1nc(C#Cc2ccc(Cl)s2)nc2c1ncn2[C@H]1[C@H](O)[C@H](O)[C@@]2(C(=O)OCCCc3ccccc3)C[C@H]12

EC50 [7]: 70 nM
activity at 20 min [1]: 98.2%
activity at 20 min [2]: 66.2%
SMILES: CNC(=O)C1O[C@@H](n2cnc3c(NCc4cccc(I)c4)ncnc32)[C@H](O)[C@@H]1O (single isomer, unassigned)

Ki [4]: ≥ 99 nM
activity at 20 min [1]: 54.1%
activity at 20 min [2]: 75.2%
SMILES: O[C@@H]1[C@H](O)C2CC2[C@H]1n1cnc2c(NCc3cccc(Cl)c3)nc(C#Cc3ccc(F)c(F)c3)nc21 (single isomer, unassigned)

activity at 20 min, 0.1 µM [3]: ≤ 30%
SMILES: CCOC(=O)C12CC1[C@@H](n1cnc3c(NC)nc(C#Cc4ccc(Cl)s4)cc31)[C@H](O)[C@@H]2O (single isomer, unassigned)

activity at 20 min, 0.1 µM [5]: 37.9%
SMILES: CCOC(=O)C12C[C@@H]1[C@@H](n1ccc3c(NCCCc4ccccc4)nc(C#Cc4ccccc4)nc31)[C@H](O)[C@@H]2O (single isomer, unassigned)

activity at 20 min, 0.1 µM [3]: ≤ 30%
SMILES: CCOC(=O)C12CC1[C@@H](n1ccc3c(NCC4CC4)nc(C#Cc4ccccc4)nc31)[C@H](O)[C@@H]2O (single isomer, unassigned)

activity at 20 min, 0.1 µM [5]: 59.3%
SMILES: CCOC(=O)C12CC1[C@@H](n1cnc3c(NCCc4ccc(O)c(OC)c4)nc(C#Cc4ccc(Cl)s4)nc31)[C@H](O)[C@@H]2O (single isomer, unassigned)

activity at 20 min, 2.5 µM [8]: 101%
EC50 [7]: 14 nM
SMILES: CNC(=O)C12CC1[C@@H](n1cnc3c(N[C@H]4C[C@@H]4c4ccc(F)c(F)c4)nc(C#Cc4cccc(F)c4)nc31)[C@H](O)[C@@H]2O (single isomer, unassigned)
inhibition at 10 µM [6]: 97.2%

activity at 20 min, 2.5 µM [8]: 74.8%
EC50 [7]: 13 nM
SMILES: CNC(=O)C12CC1[C@@H](n1cnc3c(N[C@@H]4C[C@H]4c4ccc(F)c(F)c4)nc(C#Cc4cccc(F)c4)nc31)[C@H](O)[C@@H]2O (single isomer, unassigned)
inhibition at 10 µM [6]: 97.4%

activity at 20 min, 0.1 µM [3]: ≤ 30%
SMILES: CCOC(=O)C12CC1[C@@H](n1ccc3c(NC)nc(I)nc31)[C@H](O)[C@@H]2O (single isomer, unassigned)

activity at 20 min, 0.1 µM [3]: ≤ 30%
SMILES: CCOC(=O)C12CC1[C@@H](n1cnc3c(NC)cc(C#Cc4ccc(Cl)s4)nc31)[C@H](O)[C@@H]2O (single isomer, unassigned)

activity at 20 min, 0.1 µM [3]: ≤ 30%
SMILES: CCCCOC(=O)C12CC1[C@@H](n1cnc3c(NC)nc(C#Cc4ccc(Cl)s4)nc31)[C@H](O)[C@@H]2O (single isomer, unassigned)

activity at 20 min [1]: 92.9%
activity at 20 min [2]: 97.5%
SMILES: CNC(=O)C12CC1[C@@H](n1cnc3c(NCc4cccc(Cl)c4)nc(C#Cc4ccc(Cl)s4)nc31)[C@H](O)[C@@H]2O (single isomer, unassigned)

activity at 20 min [2]: 59.2%
SMILES: CNC(=O)C12CC1[C@@H](n1cnc3c(NC)nc(C#Cc4ccc(Cl)s4)nc31)[C@H](O)[C@@H]2O (single isomer, unassigned)

activity at 20 min, 0.1 µM [3]: ≤ 30%
SMILES: CCOC(=O)C12CC1[C@@H](n1ccc3c(NC4CC4)nc(C#Cc4ccccc4)nc31)[C@H](O)[C@@H]2O (single isomer, unassigned)

activity at 20 min, 0.1 µM [3]: ≤ 30%
SMILES: CCOC(=O)C12CC1[C@@H](n1ccc3c(NC)nc(C#Cc4ccccc4)nc31)[C@H](O)[C@@H]2O (single isomer, unassigned)

activity at 20 min [1]: 79%
activity at 20 min [2]: 89.1%
SMILES: CNc1nc(C#Cc2ccc(Cl)s2)nc2c1ncn2[C@@H]1C2CC2(C(=O)OC)[C@@H](O)[C@H]1O (single isomer, unassigned)

activity at 20 min, 0.1 µM [5]: 33.9%
SMILES: CCCOC(=O)C12CC1[C@@H](n1cnc3c(NC)nc(C#Cc4ccc(Cl)s4)nc31)[C@H](O)[C@@H]2O (single isomer, unassigned)

activity at 20 min, 0.1 µM [5]: 50.3%
SMILES: CNc1nc(C#Cc2ccc(Cl)s2)nc2c1ncn2[C@@H]1C2CC2(C(=O)Oc2ccccc2)[C@@H](O)[C@H]1O (single isomer, unassigned)

Ki [4]: ≥ 99 nM
activity at 20 min, 0.1 µM [5]: 55.9%
SMILES: CCOC(=O)C12CC1[C@@H](n1ccc3c(NCCCc4ccc(OC)c(O)c4)nc(C#Cc4ccccc4)nc31)[C@H](O)[C@@H]2O (single isomer, unassigned)

activity at 20 min, 0.1 µM [5]: 64.3%
SMILES: CCOC(=O)C12CC1[C@@H](n1cnc3c(NCCc4ccc(OC)c(O)c4)nc(C#Cc4ccc(Cl)s4)nc31)[C@H](O)[C@@H]2O (single isomer, unassigned)

activity at 20 min [1]: 40%
activity at 20 min [2]: 77.9%
SMILES: CCCNc1nc(C#Cc2ccc(Cl)s2)nc2c1ncn2[C@@H]1C2CC2(C(=O)NC)[C@@H](O)[C@H]1O (single isomer, unassigned)

activity at 20 min, 0.1 µM [5]: 45.5%
SMILES: CCOC(=O)C12CC1[C@@H](n1ccc3c(NCCCc4ccccc4)nc(C#Cc4ccc(Cl)s4)nc31)[C@H](O)[C@@H]2O (single isomer, unassigned)

activity at 20 min, 0.1 µM [5]: 41%
SMILES: CCOC(=O)C12CC1[C@@H](n1ccc3c(NC)nc(C#Cc4ccc(Cl)s4)nc31)[C@H](O)[C@@H]2O (single isomer, unassigned)

activity at 20 min, 0.1 µM [3]: ≤ 30%
SMILES: CNc1nc(C#Cc2ccc(Cl)s2)nc2c1ncn2[C@@H]1C2CC2(C(=O)OCCC2CCCCC2)[C@@H](O)[C@H]1O (single isomer, unassigned)

activity at 20 min, 0.1 µM [3]: ≤ 30%
SMILES: CNc1nc(C#Cc2ccc(Cl)s2)nc2c1ncn2[C@@H]1C2CC2(C(=O)OC(C)C)[C@@H](O)[C@H]1O (single isomer, unassigned)

activity at 20 min, 0.1 µM [3]: ≤ 30%
SMILES: CNc1nc(C#Cc2ccc(Cl)s2)nc2c1ncn2[C@@H]1C2CC2(C(=O)OCCC(C)C)[C@@H](O)[C@H]1O (single isomer, unassigned)

EC50 [7]: 1420 nM
activity at 20 min [1]: 69.9%
activity at 20 min [2]: 101%
SMILES: CNC(=O)[C@H]1O[C@@H](n2cnc3c(NCc4cccc(I)c4)nc(Cl)nc32)[C@H](O)[C@@H]1O [NAMODENOSON]
